Assay results published in ChEMBL document CHEMBL4184236, “Design, synthesis and biological evaluation of matrine derivatives as potential anticancer agents” (Bioorg Med Chem Lett, 2018).

Columns and labels:
SMMC-7721 [1] = test: Anticancer activity against human SMMC7721 cells assessed as reduction in cell viability incubated for 48 hrs MTT assay; assay type: functional, cell-based; conditions: SMMC-7721, 48 h
In short: (§1)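 MTT assay on human hepatocarcinoma SMMC-7721, lung carcinoma A549 and nasopharyngeal carcinoma CNE2 cells, with matrine as comparator and cisplatin as positive control. IC50 is the concentration that lowers optical density of treated cells by 50% versus untreated cells, given as the mean ± SD of three experiments.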

CNE-2 [2] = test: Anticancer activity against human CNE2 cells assessed as reduction in cell viability incubated for 48 hrs MTT assay; assay type: functional, cell-based; conditions: CNE-2, 48 h; in short: as §1
CNE-2 [3] = test: Induction of apoptosis in human CNE2 cells assessed as viable cells level at 5 uM incubated for 24 hrs by Annexin V-FITC/PI dual staining based flow cytometry (reference value: 91.6%); assay type: functional
In short: (§2)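 CNE2 and SMMC-7721 cells were treated for 24 h at 0, 5, 10 or 30 µM, or at 0, 10, 20 or 50 µM depending on compound. Cells were stained with Annexin V-FITC/propidium iodide and quantified by flow cytometry. Apoptotic cells were counted as AV+/PI− (lower right) plus AV+/PI+ (upper right) quadrants.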

CNE-2 [4] = test: Induction of apoptosis in human CNE2 cells assessed as necrotic cells level at 5 uM incubated for 24 hrs by Annexin V-FITC/PI dual staining based flow cytometry (reference value: 3.43%); assay type: functional; in short: as §2
CNE-2 [5] = test: Induction of apoptosis in human CNE2 cells assessed as viable cells level at 10 uM incubated for 24 hrs by Annexin V-FITC/PI dual staining based flow cytometry (reference value: 91.6%); assay type: functional; in short: as §2
CNE-2 [6] = test: Induction of apoptosis in human CNE2 cells assessed as late apoptotic cells level at 30 uM incubated for 24 hrs by Annexin V-FITC/PI dual staining based flow cytometry (reference value: 1.37%); assay type: functional; in short: as §2
CNE-2 [7] = test: Induction of apoptosis in human CNE2 cells assessed as necrotic cells level at 30 uM incubated for 24 hrs by Annexin V-FITC/PI dual staining based flow cytometry (reference value: 3.43%); assay type: functional; in short: as §2
SMMC-7721 [8] = test: Induction of apoptosis in human SMMC7721 cells assessed as necrotic cells level at 5 uM incubated for 24 hrs by Annexin V-FITC/PI dual staining based flow cytometry (reference value: 2.47%); assay type: functional; in short: as §2
SMMC-7721 [9] = test: Induction of apoptosis in human SMMC7721 cells assessed as late apoptotic cells level at 10 uM incubated for 24 hrs by Annexin V-FITC/PI dual staining based flow cytometry (reference value: 0.88%); assay type: functional; in short: as §2
SMMC-7721 [10] = test: Induction of apoptosis in human SMMC7721 cells assessed as early apoptotic cells level at 30 uM incubated for 24 hrs by Annexin V-FITC/PI dual staining based flow cytometry (reference value: 1.36%); assay type: functional; in short: as §2
SMMC-7721 [11] = test: Induction of apoptosis in human SMMC7721 cells assessed as necrotic cells level at 30 uM incubated for 24 hrs by Annexin V-FITC/PI dual staining based flow cytometry (reference value: 2.47%); assay type: functional; in short: as §2
CNE-2 [12] = test: Induction of cell cycle arrest in human CNE2 cells assessed as accumulation at subG1 phase at 5 uM incubated for 24 hrs by propidium iodide staining based flow cytometry (reference value: 0.55%); assay type: functional
CNE-2 [13] = test: Induction of cell cycle arrest in human CNE2 cells assessed as accumulation at G0-G1 phase at 5 uM incubated for 24 hrs by propidium iodide staining based flow cytometry (reference value: 69.3%); assay type: functional
CNE-2 [14] = test: Induction of cell cycle arrest in human CNE2 cells assessed as accumulation at S phase at 5 uM incubated for 24 hrs by propidium iodide staining based flow cytometry (reference value: 10.3%); assay type: functional
CNE-2 [15] = test: Induction of cell cycle arrest in human CNE2 cells assessed as accumulation at G2/M phase at 5 uM incubated for 24 hrs by propidium iodide staining based flow cytometry (reference value: 19.8%); assay type: functional
CNE-2 [16] = test: Induction of cell cycle arrest in human CNE2 cells assessed as accumulation at subG1 phase at 10 uM incubated for 24 hrs by propidium iodide staining based flow cytometry (reference value: 0.55%); assay type: functional
CNE-2 [17] = test: Induction of cell cycle arrest in human CNE2 cells assessed as accumulation at G0-G1 phase at 10 uM incubated for 24 hrs by propidium iodide staining based flow cytometry (reference value: 69.3%); assay type: functional
CNE-2 [18] = test: Induction of cell cycle arrest in human CNE2 cells assessed as accumulation at G2/M phase at 10 uM incubated for 24 hrs by propidium iodide staining based flow cytometry (reference value: 19.8%); assay type: functional
CNE-2 [19] = test: Induction of cell cycle arrest in human CNE2 cells assessed as accumulation at subG1 phase at 30 uM incubated for 24 hrs by propidium iodide staining based flow cytometry (reference value: 0.55%); assay type: functional
SMMC-7721 [20] = test: Induction of cell cycle arrest in human SMMC7721 cells assessed as accumulation at G0-G1 phase at 5 uM incubated for 24 hrs by propidium iodide staining based flow cytometry (reference value: 64.1%); assay type: functional
SMMC-7721 [21] = test: Induction of cell cycle arrest in human SMMC7721 cells assessed as accumulation at S phase at 5 uM incubated for 24 hrs by propidium iodide staining based flow cytometry (reference value: 17.2%); assay type: functional
SMMC-7721 [22] = test: Induction of cell cycle arrest in human SMMC7721 cells assessed as accumulation at G0-G1 phase at 30 uM incubated for 24 hrs by propidium iodide staining based flow cytometry (reference value: 64.1%); assay type: functional
SMMC-7721 [23] = test: Induction of cell cycle arrest in human SMMC7721 cells assessed as accumulation at G2/M phase at 30 uM incubated for 24 hrs by propidium iodide staining based flow cytometry (reference value: 18.4%); assay type: functional
CNE-2 [24] = test: Induction of cell cycle arrest in human CNE2 cells assessed as accumulation at G2/M phase incubated for 24 hrs by propidium iodide staining based flow cytometry; assay type: functional

- IC50 (SMMC-7721 [1]): 4.65 µM
SMILES: COc1cc(Cn2cccc2/C=C2\CC[C@@H]3[C@H]4CCCN5CCC[C@@H](CN3C2=O)[C@@H]45)cc(OC)c1
- IC50 (CNE-2 [2]): 3.55 µM
- Activity (CNE-2 [3]): 85.5%
- Activity (CNE-2 [4]): 2.58%
- Activity (CNE-2 [5]): 60.7%
- Activity (CNE-2 [6]): 16%
- Activity (CNE-2 [7]): 6.5%
- Activity (SMMC-7721 [8]): 4.04%
- Activity (SMMC-7721 [9]): 18.5%
- Activity (SMMC-7721 [10]): 33.1%
- Activity (SMMC-7721 [11]): 3.67%
- Activity (CNE-2 [12]): 5.06%
- Activity (CNE-2 [13]): 55.2%
- Activity (CNE-2 [14]): 11%
- Activity (CNE-2 [15]): 29.5%
- Activity (CNE-2 [16]): 4.35%
- Activity (CNE-2 [17]): 3.93%
- Activity (CNE-2 [18]): 89.4%
- Activity (CNE-2 [19]): 4.2%
- Activity (SMMC-7721 [20]): 63%
- Activity (SMMC-7721 [21]): 7.92%
- Activity (SMMC-7721 [22]): 8.58%
- Activity (SMMC-7721 [23]): 79.1%
- Activity (CNE-2 [24]): Dose-dependent effect
